Screening results from PubChem.
Pf Dd2 inh: P. falciparum Dd2 growth inhibition; activity change, % at 10 µM; 2.3% of 94,000 active; SYBR Green, 72 h; hits give low values; AID 1159554; in the data active = activity change below about -80%; inconclusive = no clear call, values can overlap the other calls
IDH1 mut inh: blocks human IDH1 R132H reductase activity; O75874; diaphorase/resazurin fluorescence, 60 min; 0.18% of 70,000 active; inhibition, % at 10 µM; in the data active = inhibition above about 34%; inconclusive = no clear call, values can overlap the other calls; inactive = below about 11%;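 also: 0% = DMSO and 100% = no enzyme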
Target sequence (O75874 whole entry R132H): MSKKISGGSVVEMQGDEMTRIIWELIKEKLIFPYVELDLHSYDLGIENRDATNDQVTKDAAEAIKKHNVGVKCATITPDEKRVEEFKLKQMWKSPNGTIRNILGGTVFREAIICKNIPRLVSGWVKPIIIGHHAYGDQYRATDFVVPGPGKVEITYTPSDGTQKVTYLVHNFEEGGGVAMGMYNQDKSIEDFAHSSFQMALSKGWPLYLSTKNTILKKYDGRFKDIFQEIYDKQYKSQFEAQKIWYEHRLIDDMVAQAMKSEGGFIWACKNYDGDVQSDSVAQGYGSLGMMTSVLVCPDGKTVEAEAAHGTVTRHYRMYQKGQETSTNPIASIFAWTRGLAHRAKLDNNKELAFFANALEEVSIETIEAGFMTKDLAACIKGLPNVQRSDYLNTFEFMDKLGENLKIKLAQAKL
T cruzi growth-1: inhibitors of T. cruzi proliferation; T. cruzi beta-gal in NIH3T3, GalScreen luminescence, 90 h; inhibition, % at 8.34 µM; 5.9% of 77,000 active; AID 624255;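 active = mean inhibition above about 93%, with at least 55% of replicates each passing it, limit read from the data, passing the limit was not always enough; inconclusive = only one of those two conditions holds; inactive = neither condition holds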
KDM4C inh: blocks human GASC-1 (KDM4C) demethylase activity. GST-KDM4C 2-372, H3K9me3 peptide, LANCE TR-FRET. AID 720574. inhibition, % at 12.5 µM. Q9H3R0. 0.15% of 96,000 active;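 active = mean replicate inhibition above about 25%, with at least 55% of replicates also reaching it, limit read from the data, passing the limit was not always enough; inconclusive = only one of those two conditions met; inactive = neither condition met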
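Compound: one test concentration per compound; Material: GST-GASC-1 enzyme fragment 2-372; Amount: GASC-1 enzyme at 10 nM final in reaction; Also added: H3K9me3 peptide substrate, Fe(II), 2-oxoglutarate; Technique: LANCE TR-FRET; Times: 30 min demethylation and 1 h detection at room temperature.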
T cruzi growth-2: blocks T. cruzi growth in NIH3T3 host cells; 72% of 5,600 active; AID 651739; T. cruzi beta-gal in NIH3T3, GalScreen luminescence, 90 h; inhibition, % at 8.35 µM; shares compounds with T cruzi growth-1;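 active = mean replicate inhibition above about 95% and at least 55% of replicates individually reaching it, limit read from the data; inconclusive = only one of the two criteria is met; inactive = neither criterion is met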
T cruzi growth-3: Trypanosoma cruzi proliferation inhibition; shares compounds with T cruzi growth-1; T. cruzi beta-gal in NIH3T3, GalScreen luminescence, 90 h; inhibition, % at 2.09 µM; 21% of 5,600 active;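 active = mean inhibition above about 95%, with at least 55% of replicates also reaching it, limit read from the data; inconclusive = meets just one of the two conditions; inactive = meets neither condition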;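 also: plate controls were neutral control median for no effect and positive control median for full effect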
NIH3T3 tox: NIH/3T3 (mouse) viability loss; shares compounds with T cruzi growth-1; NIH/3T3 viability, CellTiter-Glo ATP luminescence, 90 h; cytotoxicity (signal decrease), % at 8.35 µM; 14% of 5,600 active; AID 651742;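 active = mean signal decrease across replicates above about 35% based on untreated-well scatter, with enough replicates individually passing, limit read from the data; inconclusive = no rule stated though some were filed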;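 also: 0% = median of neutral control wells and 100% = median of positive control wells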
NIH3T3 tox 2: cytotoxicity in mouse NIH/3T3 fibroblasts; shares compounds with T cruzi growth-1; AID 651744; inhibition, % at 24.9 µM; 56% of 5,600 active; NIH/3T3 viability, CellTiter-Glo ATP luminescence, 90 h;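 active = mean loss of cell viability signal at or above a set limit, and enough replicates individually reaching it; inconclusive = meets only the mean limit or only the replicate share; inactive = meets neither condition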;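 also: 0% = median of neutral control wells and 100% = median of positive control wells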
* = called active by the depositor; ? = inconclusive; . = not tested or not shown; + = active, no number. Rows were chosen to be rich in hits. Some 5.8% of all compounds tested hit in one or more screens of this group.

SMILES	Pf Dd2 inh	IDH1 mut inh	T cruzi growth-1	KDM4C inh	T cruzi growth-2	T cruzi growth-3	NIH3T3 tox	NIH3T3 tox 2
C[C@@H]1CN([C@@H](C)CO)S(=O)(=O)c2ccc(C#CCN(C)C)cc2O[C@H]1CN(C)C(=O)CC1CC1	-26	-1	?	0	97*	85	-5	9
O=C(C1CCCC1)N1CCCCN2[C@@H](CO)[C@H](c3ccc(C#CC4(O)CCCC4)cc3)[C@@H]2C1	7	.	?	.	98*	82	33	44*
COCC#Cc1ccc([C@H]2[C@@H](CO)N3CCCCN(C(=O)NC4CCCC4)C[C@H]23)cc1	-4	.	76	1	.	.	.	.
O=C(CCCCCCC(=O)Nc1ccccc1O)N/N=C/c1cccnc1	.	0	.	.	.	.	.	.
C[C@@H]1CCCCO[C@@H](CN(C)Cc2ccc(Cl)c(Cl)c2)[C@@H](C)CN([C@H](C)CO)C(=O)c2cc(NC(=O)Nc3ccc4c(c3)OCO4)ccc2O1	39	0	104*	-4	104*	69	8	-8
C[C@@H]1CCCCO[C@@H](CN(C)Cc2ccc3c(c2)OCO3)[C@H](C)CN([C@@H](C)CO)C(=O)c2cc(NC(=O)Nc3cccc4ccccc34)ccc2O1	-72	.	?	-4	104*	?	13	47*
Cc1ccc(S(=O)(=O)N(C)C[C@H]2OCCCC[C@@H](C)Oc3ccc(NS(=O)(=O)c4ccc(Cl)cc4)cc3C(=O)N([C@@H](C)CO)C[C@@H]2C)cc1	-41	.	99*	0	98*	119*	-20	-2
C[C@H]1CN([C@@H](C)CO)S(=O)(=O)c2ccc(Br)cc2O[C@@H]1CN(C)Cc1ccncc1	-23	-1	99*	0	96*	55	6	9
C[C@@H]1CCCCO[C@@H](CN(C)Cc2ccncc2)[C@@H](C)CN([C@@H](C)CO)C(=O)c2cc(NC(=O)NC3CCCCC3)ccc2O1	-5	-1	103*	0	35	1	-31	3
CS(=O)(=O)N(CC(=O)Nc1ccccc1C(F)(F)F)c1ccc2c(c1)OCCO2	.	0	.	.	.	.	.	.
COc1ccc(CN(C)C[C@H]2OCCCC[C@H](C)Oc3ccc(NC(=O)Nc4ccc(OC)cc4)cc3C(=O)N([C@H](C)CO)C[C@H]2C)cc1	-61	.	106*	8	103*	57	21	25*
C[C@H](CO)N1C[C@H](C)[C@@H](CN(C)C(=O)C2CCCCC2)OCCCC[C@H](C)Oc2ccc(NC(=O)Nc3ccc4c(c3)OCO4)cc2C1=O	5	3	111*	0	79	6	-19	3
COc1ccc(-c2ccc([C@@H]3[C@H](CO)N4CCCCN(C(=O)c5ccc6c(c5)OCO6)C[C@@H]34)cc2)cc1	-32	.	108*	-1	?	58	21	104*
CCNC(=O)c1c(NC(=O)COc2cccc3ccccc23)sc2c1CCCC2	.	0	.	.	.	.	.	.
COCC#Cc1cnc2c(c1)C(=O)N([C@H](C)CO)C[C@@H](C)[C@H](CN(C)Cc1ccc(-c3ccccc3)cc1)O2	-69	-10	119*	0	108*	39	20	102*
COc1cccc(S(=O)(=O)N2CC[C@@H]3[C@H]2c2cc(C#Cc4cccnc4)ccc2N[C@@H]3CO)c1	-11	.	?	-1	107*	86	14	43*
Cc1ccccc1S(=O)(=O)N(C)C[C@@H]1OCc2ccccc2-c2c(n(C)c3ccccc23)C(=O)N([C@@H](C)CO)C[C@H]1C	?	.	62	-3	.	.	.	.
COC(=O)C1=CO[C@@H](O[C@@H]2O[C@H](CO)[C@@H](O)[C@H](O)[C@H]2O)[C@H]2[C@]1(O)[C@H](O)C[C@]2(C)O	.	0	.	.	.	.	.	.
O=C(NCc1ccco1)c1cc(-c2cccc(Cl)c2)nc2ccccc12	.	0	.	.	.	.	.	.
C[C@H]1CCCCO[C@@H](CN(C)Cc2ccc3c(c2)OCO3)[C@@H](C)CN([C@@H](C)CO)C(=O)c2cc(NC(=O)Nc3cccc4ccccc34)ccc2O1	?	-5	92	-3	.	.	.	.
COc1ccc(OC)c(NC(=O)c2ccc(N(C)S(=O)(=O)c3ccc(OC)c(OC)c3)cc2)c1	.	0	.	.	.	.	.	.
COc1c(OC)c2c(C)cccc2oc1=O	.	0	.	.	.	.	.	.
COC(=O)c1ccc(C(=O)OC)c(NC(=O)CN2C(=O)c3cccc4cccc2c34)c1	.	0	.	.	.	.	.	.
COc1cccc(S(=O)(=O)N(C)C[C@H]2Oc3ncc(C#CCC(C)C)cc3C(=O)N([C@H](C)CO)C[C@@H]2C)c1	-63	.	102*	-6	106*	79	11	60*
C[C@@H]1CCCCO[C@@H](CN(C)C(=O)Nc2ccc(F)cc2)[C@@H](C)CN([C@H](C)CO)C(=O)c2cc(NC(=O)Nc3cccc4ccccc34)ccc2O1	11	1	103*	-1	89	18	4	15
SMILES	Pf Dd2 inh	IDH1 mut inh	T cruzi growth-1	KDM4C inh	T cruzi growth-2	T cruzi growth-3	NIH3T3 tox	NIH3T3 tox 2
C[C@@H]1CN([C@@H](C)CO)C(=O)c2cc(NC(=O)Nc3ccc(C(F)(F)F)cc3)ccc2O[C@@H](C)CCCCO[C@H]1CN(C)CC1CCCCC1	-60	.	88	.	.	.	.	.
Cc1ccc(S(=O)(=O)Nc2ccc3c(c2)C(=O)N([C@@H](C)CO)C[C@H](C)[C@H](CN(C)S(=O)(=O)c2ccc(F)cc2)OCCCC[C@H](C)O3)cc1	-73	.	116*	0	104*	67	-2	9
C[C@@H]1CN([C@H](C)CO)C(=O)c2cccc(NC(=O)c3ccncc3)c2O[C@H]1CN(C)Cc1ccncc1	-35	2	80	0	.	.	.	.
C[C@H]1CCCCO[C@@H](CN(C)C(=O)Nc2ccc(C(F)(F)F)cc2)[C@@H](C)CN([C@@H](C)CO)C(=O)c2cc(NC(=O)CCC(F)(F)F)ccc2O1	-58	.	?	-1	99*	110*	17	17
CC(C)CC#Cc1ccc2c(c1)O[C@@H](CN(C)S(=O)(=O)c1ccc(F)cc1)[C@@H](C)CN([C@H](C)CO)S2(=O)=O	-29	0	.	0	.	.	.	.
O=C(c1ccncc1)N1CCCCN2[C@H](CO)[C@H](c3ccc(C#Cc4ccccn4)cc3)[C@@H]2C1	-7	.	33	0	.	.	.	.
C[C@H]1CCCCO[C@@H](CN(C)Cc2ccc(C(F)(F)F)cc2)[C@@H](C)CN([C@@H](C)CO)C(=O)c2cc(NC(=O)c3ccccc3)ccc2O1	-59	.	63	0	.	.	.	.
C[C@H](CO)N1C[C@H](C)[C@@H](CN(C)C(=O)Nc2ccccc2)Oc2ncc(C#CC3CCCCC3)cc2C1=O	-31	0	103*	4	106*	37	12	30*
C[C@@H]1CN([C@@H](C)CO)S(=O)(=O)c2ccc(C#Cc3ccccc3F)cc2O[C@H]1CN(C)C(=O)Cc1ccccc1	-69	0	120*	-3	102*	110*	56*	92*
COc1ccc(S(=O)(=O)Nc2ccc3c(c2)C(=O)N([C@H](C)CO)C[C@H](C)[C@@H](CN(C)S(=O)(=O)c2ccc(Cl)cc2)OCCCC[C@H](C)O3)cc1	-64	0	93	-2	.	.	.	.
